Test system: Fibroblast
Experiment: Multiplex assay against human fibroblast
Type: toxicity, cell-based
How it was run: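 Phenotypes for tubulin, mitochondrial mass and membrane permeability are expressed as per cents of healthy-nucleus cells. Cells were stained live at seeding with Hoechst33342, BioTracker Green Microtubule Cytoskeleton Dye, MitoTracker Red and Annexin V Alexa Fluor 680, then imaged after compound addition on a CQ1 microscope at 37°C and 5% CO2. Machine-learning gating in CellPathfinder separated Hoechst high-intensity objects from normal cells, divided normal cells by nuclear state (healthy, pyknosed, fragmented) and divided pyknosed cells into mitotic or apoptotic.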

[1] = 12 h, 1 µM, compound concentration 1 uM, replicate 1
[2] = 12 h, 1 µM, compound concentration 1 uM, replicate 2
[3] = 12 h, 10 µM, compound concentration 10 uM, replicate 1
[4] = 12 h, 10 µM, compound concentration 10 uM, replicate 2
[5] = 24 h, 1 µM, compound concentration 1 uM, replicate 1
[6] = 24 h, 1 µM, compound concentration 1 uM, replicate 2
[7] = 24 h, 10 µM, compound concentration 10 uM, replicate 1
[8] = 24 h, 10 µM, compound concentration 10 uM, replicate 2
[9] = 48 h, 1 µM, compound concentration 1 uM, replicate 1
[10] = 48 h, 1 µM, compound concentration 1 uM, replicate 2
[11] = 48 h, 10 µM, compound concentration 10 uM, replicate 1
[12] = 48 h, 10 µM, compound concentration 10 uM, replicate 2

In the case of C[C@H]1[C@H]2CC[C@H]3[C@@H]4CC=C5C[C@@H](N(C)C)CC[C@]5(C)[C@H]4CC[C@]23CN1C [CONESSINE], the “Population Apoptotic (%)” value [1] is reported as 45%, the “Population Fragmented Nuclei (%)” value [1] is reported as 15% and the “Population Healthy Nuclei (%)” value [1] is reported as 73%. The “Population Hoechst High Intensity Objects (%)” value [1] was 1%, the “Population Membrane Permeable-Phenotype (%)” value [1] was 0% and the “Population Mitochondria Different-Phenotype (%)” value [1] was 8%. For the same molecule, the “Population Mitotic Cells (%)” value [1] was 55%, the “Population Normal (%)” value [1] was 98% and the “Population Pyknosed Nuclei (%)” value [1] was 11%. The “Population Tubulin-Different-Phenotype (%)” value [1] was 19%, the “Total Cell Count” value [1] was 174 and the “Population Apoptotic (%)” value [2] was 29%. The “Population Fragmented Nuclei (%)” value [2] was 33%, the “Population Healthy Nuclei (%)” value [2] was 41% and the “Population Hoechst High Intensity Objects (%)” value [2] was 2%. For the same molecule, the “Population Membrane Permeable-Phenotype (%)” value [2] was 7%, the “Population Mitochondria Different-Phenotype (%)” value [2] was 2% and the “Population Mitotic Cells (%)” value [2] was 70%. The “Population Normal (%)” value [2] was 97%, the “Population Pyknosed Nuclei (%)” value [2] was 24% and the “Population Tubulin-Different-Phenotype (%)” value [2] was 46%. For the same molecule, the “Total Cell Count” value [2] was 101, the “Population Apoptotic (%)” value [3] was 37% and the “Population Fragmented Nuclei (%)” value [3] was 26%. For the same molecule, the “Population Healthy Nuclei (%)” value [3] was 60%, the “Population Hoechst High Intensity Objects (%)” value [3] was 3% and the “Population Membrane Permeable-Phenotype (%)” value [3] was 5%. The “Population Mitochondria Different-Phenotype (%)” value [3] was 10%, the “Population Mitotic Cells (%)” value [3] was 62% and the “Population Normal (%)” value [3] was 96%. For the same molecule, the “Population Pyknosed Nuclei (%)” value [3] was 13%, the “Population Tubulin-Different-Phenotype (%)” value [3] was 32% and the “Total Cell Count” value [3] was 189. For the same molecule, the “Population Apoptotic (%)” value [4] was 43%, the “Population Healthy Nuclei (%)” value [4] was 45% and the “Population Membrane Permeable-Phenotype (%)” value [4] was 8%. The “Population Mitochondria Different-Phenotype (%)” value [4] was 4%, the “Population Mitotic Cells (%)” value [4] was 56% and the “Population Pyknosed Nuclei (%)” value [4] was 28%. The “Population Tubulin-Different-Phenotype (%)” value [4] was 58%, the “Total Cell Count” value [4] was 110 and the “Population Apoptotic (%)” value [5] was 43%. The “Population Fragmented Nuclei (%)” value [5] was 13%, the “Population Healthy Nuclei (%)” value [5] was 73% and the “Population Hoechst High Intensity Objects (%)” value [5] was 2%. The “Population Membrane Permeable-Phenotype (%)” value [5] was 1%, the “Population Mitochondria Different-Phenotype (%)” value [5] was 4% and the “Population Mitotic Cells (%)” value [5] was 56%. The “Population Normal (%)” value [5] was 97%, the “Population Pyknosed Nuclei (%)” value [5] was 13% and the “Population Tubulin-Different-Phenotype (%)” value [5] was 22%. For the same molecule, the “Total Cell Count” value [5] was 175, the “Population Apoptotic (%)” value [6] was 40% and the “Population Fragmented Nuclei (%)” value [6] was 27%. For the same molecule, the “Population Healthy Nuclei (%)” value [6] was 48%, the “Population Hoechst High Intensity Objects (%)” value [6] was 4% and the “Population Membrane Permeable-Phenotype (%)” value [6] was 13%. For the same molecule, the “Population Mitochondria Different-Phenotype (%)” value [6] was 6%, the “Population Mitotic Cells (%)” value [6] was 59% and the “Population Normal (%)” value [6] was 95%. The “Population Pyknosed Nuclei (%)” value [6] was 24%, the “Population Tubulin-Different-Phenotype (%)” value [6] was 61% and the “Total Cell Count” value [6] was 95. The “Population Apoptotic (%)” value [7] was 64%, the “Population Fragmented Nuclei (%)” value [7] was 28% and the “Population Healthy Nuclei (%)” value [7] was 61%. The “Population Hoechst High Intensity Objects (%)” value [7] was 3%, the “Population Membrane Permeable-Phenotype (%)” value [7] was 1% and the “Population Mitochondria Different-Phenotype (%)” value [7] was 7%. The “Population Mitotic Cells (%)” value [7] was 35%, the “Population Normal (%)” value [7] was 96% and the “Population Pyknosed Nuclei (%)” value [7] was 9%. For the same molecule, the “Population Tubulin-Different-Phenotype (%)” value [7] was 27%, the “Total Cell Count” value [7] was 190 and the “Population Apoptotic (%)” value [8] was 36%. For the same molecule, the “Population Healthy Nuclei (%)” value [8] was 39%, the “Population Hoechst High Intensity Objects (%)” value [8] was 2% and the “Population Membrane Permeable-Phenotype (%)” value [8] was 7%. For the same molecule, the “Population Mitotic Cells (%)” value [8] was 63%, the “Population Normal (%)” value [8] was 97% and the “Population Pyknosed Nuclei (%)” value [8] was 32%. The “Population Tubulin-Different-Phenotype (%)” value [8] was 60%, the “Total Cell Count” value [8] was 106 and the “Population Apoptotic (%)” value [9] was 50%. For the same molecule, the “Population Fragmented Nuclei (%)” value [9] was 17%, the “Population Healthy Nuclei (%)” value [9] was 73% and the “Population Hoechst High Intensity Objects (%)” value [9] was 5%. For the same molecule, the “Population Membrane Permeable-Phenotype (%)” value [9] was 0%, the “Population Mitochondria Different-Phenotype (%)” value [9] was 3% and the “Population Mitotic Cells (%)” value [9] was 50%. The “Population Normal (%)” value [9] was 94%, the “Population Pyknosed Nuclei (%)” value [9] was 9% and the “Population Tubulin-Different-Phenotype (%)” value [9] was 27%. For the same molecule, the “Total Cell Count” value [9] was 178, the “Population Apoptotic (%)” value [10] was 47% and the “Population Fragmented Nuclei (%)” value [10] was 37%. The “Population Healthy Nuclei (%)” value [10] was 45%, the “Population Hoechst High Intensity Objects (%)” value [10] was 0% and the “Population Membrane Permeable-Phenotype (%)” value [10] was 17%. The “Population Mitochondria Different-Phenotype (%)” value [10] was 8%, the “Population Mitotic Cells (%)” value [10] was 52% and the “Population Normal (%)” value [10] was 99%. The “Population Pyknosed Nuclei (%)” value [10] was 16%, the “Population Tubulin-Different-Phenotype (%)” value [10] was 63% and the “Total Cell Count” value [10] was 104. The “Population Apoptotic (%)” value [11] was 66%, the “Population Fragmented Nuclei (%)” value [11] was 26% and the “Population Healthy Nuclei (%)” value [11] was 62%. The “Population Hoechst High Intensity Objects (%)” value [11] was 6%, the “Population Membrane Permeable-Phenotype (%)” value [11] was 0% and the “Population Mitochondria Different-Phenotype (%)” value [11] was 4%. The “Population Mitotic Cells (%)” value [11] was 33%, the “Population Normal (%)” value [11] was 93% and the “Population Pyknosed Nuclei (%)” value [11] was 10%. The “Population Tubulin-Different-Phenotype (%)” value [11] was 25%, the “Total Cell Count” value [11] was 190 and the “Population Apoptotic (%)” value [12] was 27%. For the same molecule, the “Population Fragmented Nuclei (%)” value [12] was 29%, the “Population Healthy Nuclei (%)” value [12] was 48% and the “Population Hoechst High Intensity Objects (%)” value [12] was 2%. For the same molecule, the “Population Membrane Permeable-Phenotype (%)” value [12] was 8%, the “Population Mitochondria Different-Phenotype (%)” value [12] was 6% and the “Population Mitotic Cells (%)” value [12] was 72%. For the same molecule, the “Population Normal (%)” value [12] was 97%, the “Population Pyknosed Nuclei (%)” value [12] was 22% and the “Population Tubulin-Different-Phenotype (%)” value [12] was 62%. For the same molecule, the “Total Cell Count” value [12] was 102.

Reference: ChEMBL document CHEMBL5058577, “EUbOPEN Chemogenomics Library 2 (Multiplex)” (2022)
